{"source": "paper PMC6499389", "about": "(European journal of medicinal chemistry, 2019)", "key": {"hTopo I": {"biological_target": "T1, hTopo I (Homo sapiens, UniProt P11387)", "T1 sequence (P11387 1-765)": "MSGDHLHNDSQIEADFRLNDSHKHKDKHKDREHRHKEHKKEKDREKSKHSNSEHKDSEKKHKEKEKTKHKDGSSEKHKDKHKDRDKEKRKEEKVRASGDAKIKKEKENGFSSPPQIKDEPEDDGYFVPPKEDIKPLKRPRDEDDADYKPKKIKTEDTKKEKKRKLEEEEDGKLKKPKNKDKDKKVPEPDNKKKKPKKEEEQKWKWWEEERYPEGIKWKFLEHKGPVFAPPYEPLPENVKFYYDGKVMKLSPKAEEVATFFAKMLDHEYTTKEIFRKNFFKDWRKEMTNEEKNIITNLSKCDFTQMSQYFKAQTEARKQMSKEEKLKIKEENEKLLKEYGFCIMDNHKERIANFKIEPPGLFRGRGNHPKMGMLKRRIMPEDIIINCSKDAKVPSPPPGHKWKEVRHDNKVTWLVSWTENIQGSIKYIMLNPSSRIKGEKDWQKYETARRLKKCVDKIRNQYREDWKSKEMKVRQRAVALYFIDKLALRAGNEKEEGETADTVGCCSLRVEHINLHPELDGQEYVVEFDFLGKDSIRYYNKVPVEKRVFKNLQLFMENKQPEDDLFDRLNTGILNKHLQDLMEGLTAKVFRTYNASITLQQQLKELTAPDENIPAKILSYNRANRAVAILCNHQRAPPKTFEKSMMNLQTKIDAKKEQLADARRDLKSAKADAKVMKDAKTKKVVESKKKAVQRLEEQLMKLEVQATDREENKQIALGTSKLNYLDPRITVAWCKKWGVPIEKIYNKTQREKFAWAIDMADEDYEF", "assay": "Relaxation assay for hTopo I", "format": "biochemical", "details": "for fold lower activity (loss in hTopo I inhibition) than 5a: relative to 5a; for fold lower activity (loss in hTopo I inhibition) than 5a / fold lower activity (loss in hTopo I inhibition) than 217: from relaxation assay IC50; for fold lower activity (loss in hTopo I inhibition) than 217: relative to 217", "procedure,_shortened": "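Supercoiled pBR322 (0.3 μg) was relaxed by 1 unit of commercial human Topo I. Buffer: 50 mM Tris-HCl pH 7.5, 100 mM NaCl, 10 mM MgCl2, 1 mM DTT, 50 μg/ml BSA, plus varied test compound concentrations. Incubation was 15 min at 37°C, stopped with 25 mM EDTA. Products ran on 1.2% agarose, 2 V/cm, 15 h, TAE, then were ethidium-stained and imaged. IC50 came from band quantification.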"}, "[1]": {"system": "27-bp sequence d(CCTTACGTGCATAGTCATTCATGACCG) of dsDNA", "assay": "DNA binding assay", "details": "compound 25 μM"}, "[2]": {"system": "colon cancer (HT-29) xenograft", "details": "HT-29 xenograft model, mice; cited from earlier work"}, "calf thymus DNA (Ct-DNA) [3]": {"system": "calf thymus DNA (Ct-DNA)", "assay": "DNA binding assay", "details": "several ratios of DNA to FQ"}, "calf thymus DNA (Ct-DNA) [4]": {"system": "calf thymus DNA (Ct-DNA)", "details": "ref Previous studies; cited from earlier work"}}, "note": "Like-named read-outs stand apart in the source and are kept apart here.", "data": [{"smiles": "NC[C@@H]1CCN(c2ccc3c(=O)c(C(=O)O)cn(Cc4ccc(-c5ccccc5)cc4)c3c2)C1", "note": "[086B/6a, (S)-1-([1,1′-biphenyl]-4-ylmethyl)-7-(3-(aminomethyl)pyrrolidin-1-yl)-4-oxo-1,4-dihydroquinoline-3-carboxylic acid]", "values": [{"measurement": "fold lower activity (loss in hTopo I inhibition) than 5a", "setting": "hTopo I", "result": "~4", "unit": "fold"}, {"measurement": "fold lower activity than its cognate C6-fluorine analog 7a", "setting": "hTopo I; relative to 7a as printed", "result": 4, "unit": "fold"}]}, {"smiles": "O=C(O)c1cn(Cc2ccc(-c3ccccc3)cc2)c2cc(N3CC4CNCC4C3)c(F)cc2c1=O", "note": "(stereo not drawn) [089/5l, 1-([1,1′-biphenyl]-4-ylmethyl)-6-fluoro-7-(hexahydropyrrolo[3,4-c]pyrrol-2(1H)-yl)-4-oxo-1,4-dihydroquinoline-3-carboxylic acid]", "values": [{"measurement": "fold lower activity (loss in hTopo I inhibition) than 5a", "setting": "hTopo I", "result": 2, "unit": "fold"}]}, {"smiles": "O=C(O)c1cn(Cc2ccc(-c3ccccc3)cc2)c2cc(N3C[C@H]4CCNC[C@H]4C3)c(F)cc2c1=O", "note": "[091/5k, 1-([1,1′-biphenyl]-4-ylmethyl)-6-fluoro-7-((3aS,7aS)-hexahydro-1H-pyrrolo[3,4-c]pyridin-2(3H)-yl)-4-oxo-1,4-dihydroquinoline-3-carboxylic acid]", "values": [{"measurement": "fold lower activity (loss in hTopo I inhibition) than 5a", "setting": "hTopo I", "result": 4, "unit": "fold"}, {"measurement": "fold more active than 5f", "setting": "hTopo I; relative to C7 N-methyl AMP analog 5f", "result": "~3", "unit": "fold"}]}, {"smiles": "N[C@@H]1CCN(c2cc3c(cc2F)c(=O)c(C(=O)O)cn3Cc2ccc(-c3ccccc3)cc2)C1", "note": "[117/5g, (R)-1-([1,1′-biphenyl]-4-ylmethyl)-7-(3-aminopyrrolidin-1-yl)-6-fluoro-4-oxo-1,4-dihydroquinoline-3-carboxylic acid]", "values": [{"measurement": "fold lower activity (loss in hTopo I inhibition) than 5a", "setting": "hTopo I", "result": 4, "unit": "fold"}]}, {"smiles": "CN[C@@H]1CCN(c2cc3c(cc2F)c(=O)c(C(=O)O)cn3Cc2ccc(-c3ccccc3)cc2)C1", "note": "[118/5h, (R)-1-([1,1′-biphenyl]-4-ylmethyl)-6-fluoro-7-(3-(methylamino)pyrrolidin-1-yl)-4-oxo-1,4-dihydroquinoline-3-carboxylic acid]", "values": [{"measurement": "fold lower activity (loss in hTopo I inhibition) than 5a", "setting": "hTopo I", "result": 2, "unit": "fold"}]}, {"smiles": "COc1c(N2CC[C@@H](N)C2)c(F)cc2c(=O)c(C(=O)O)cn(Cc3ccc(-c4ccccc4)cc3)c12", "note": "[226/4d, (R)-1-([1,1′-biphenyl]-4-ylmethyl)-7-(3-aminopyrrolidin-1-yl)-6-fluoro-8-methoxy-4-oxo-1,4-dihydroquinoline-3-carboxylic acid]", "values": [{"measurement": "fold lower activity (loss in hTopo I inhibition) than 217", "setting": "hTopo I", "result": "more than 3 fold"}]}, {"smiles": "CN[C@@H]1CCN(c2c(F)cc3c(=O)c(C(=O)O)cn(Cc4ccc(-c5ccccc5)cc4)c3c2OC)C1", "note": "[228/4e, (R)-1-([1,1′-biphenyl]-4-ylmethyl)-6-fluoro-8-methoxy-7-(3-(methylamino)pyrrolidin-1-yl)-4-oxo-1,4-dihydroquinoline-3-carboxylic acid]", "values": [{"measurement": "fold lower activity (loss in hTopo I inhibition) than 217", "setting": "hTopo I", "result": "about 2 fold"}]}, {"smiles": "CNC(=O)c1cn(Cc2ccc(-c3ccccc3)cc2)c2c(OC)c(N3CC[C@@H](CN)C3)c(F)cc2c1=O", "note": "[242/3a, (S)-1-([1,1′-biphenyl]-4-ylmethyl)-7-(3-(aminomethyl)pyrrolidin-1-yl)-6-fluoro-8-methoxy-N-methyl-4-oxo-1,4-dihydroquinoline-3-carboxamide]", "values": [{"measurement": "fold lower activity (loss in hTopo I inhibition) than 217", "setting": "hTopo I", "result": "3- to 7 fold"}]}, {"smiles": "COc1c(N2CC[C@@H](CN)C2)c(F)cc2c(=O)c(C(N)=O)cn(Cc3ccc(-c4ccccc4)cc3)c12", "note": "[251/3b, (S)-1-([1,1′-biphenyl]-4-ylmethyl)-7-(3-(aminomethyl)pyrrolidin-1-yl)-6-fluoro-8-methoxy-4-oxo-1,4-dihydroquinoline-3-carboxamide]", "values": [{"measurement": "fold lower activity (loss in hTopo I inhibition) than 217", "setting": "hTopo I", "result": "3- to 7 fold"}]}, {"smiles": "COc1c(N2CC[C@@H](CN)C2)c(F)cc2c(=O)c(C(=O)O)cn(Cc3ccc(-c4ccc(F)cc4)cc3)c12", "note": "[277/7c, (S)-7-(3-(aminomethyl)pyrrolidin-1-yl)-6-fluoro-1-((4′-fluoro-[1,1′-biphenyl]-4-yl)methyl)-8-methoxy-4-oxo-1,4-dihydroquinoline-3-carboxylic acid]", "values": [{"measurement": "fold lower activity (loss in hTopo I inhibition) than 217", "setting": "hTopo I", "result": 2, "unit": "fold"}]}, {"smiles": "COc1c(N2CC[C@@H](CN)C2)c(F)cc2c(=O)c(C(=O)O)cn(Cc3ccc(-n4cccn4)cc3)c12", "note": "[292B/7a, (S)-1-(4-(1H-pyrazol-1-yl)benzyl)-7-(3-(aminomethyl)pyrrolidin-1-yl)-6-fluoro-8-methoxy-4-oxo-1,4-dihydroquinoline-3-carboxylic acid]", "values": [{"measurement": "fold lower activity (loss in hTopo I inhibition) than 217", "setting": "hTopo I", "result": "≥ 7", "unit": "fold"}]}, {"smiles": "COc1c(N2CC[C@@H](CN)C2)c(F)cc2c(=O)c(C(=O)O)cn(Cc3cc(-c4ccccc4)no3)c12", "note": "[294B/7b, (S)-7-(3-(aminomethyl)pyrrolidin-1-yl)-6-fluoro-8-methoxy-4-oxo-1-((3-phenylisoxazol-5-yl)methyl)-1,4-dihydroquinoline-3-carboxylic acid]", "values": [{"measurement": "fold lower activity (loss in hTopo I inhibition) than 217", "setting": "hTopo I", "result": "≥ 7", "unit": "fold"}]}, {"smiles": "O=C(O)c1cn(Cc2ccc(-n3cccn3)cc2)c2cc(NC[C@@H]3CCNC3)c(F)cc2c1=O", "note": "[298B/9e, (R)-1-(4-(1H-pyrazol-1-yl)benzyl)-6-fluoro-4-oxo-7-((pyrrolidin-3-ylmethyl)amino)-1,4-dihydroquinoline-3-carboxylic acid]", "values": [{"measurement": "IC50", "setting": "hTopo I", "result": "> 200", "unit": "µM"}]}, {"smiles": "O=C(O)c1cn(Cc2ccc(-n3cccn3)cc2)c2cc(N3C[C@H]4CCNC[C@H]4C3)c(F)cc2c1=O", "note": "[300B/9c, 1-(4-(1H-pyrazol-1-yl)benzyl)-6-fluoro-7-((3aS,7aS)-hexahydro-1H-pyrrolo[3,4-c]pyridin-2(3H)-yl)-4-oxo-1,4-dihydroquinoline-3-carboxylic acid]", "values": [{"measurement": "fold improvement of hTopo I inhibition compared to 9a", "setting": "hTopo I; relative to 9a", "result": 2, "unit": "fold"}]}, {"smiles": "COc1c(N2CC[C@@H](CN)C2)c(F)cc2c(=O)c(C(=O)O)cn(Cc3ccc(-c4ccccc4)cc3)c12", "note": "[Compound 217]", "values": [{"measurement": "bathochromic shift upon addition of 27-bp dsDNA", "setting": "[1]", "result": "a bathochromic shift was not observed"}, {"measurement": "fluorescence quenching upon addition of 27-bp dsDNA", "setting": "[1]; dsDNA 0–200 μM, n=3", "result": "quenched in a concentration-dependent manner"}, {"measurement": "inhibition of proliferation of colon cancer in vivo", "setting": "[2]", "result": "inhibited the proliferation of colon cancer in vivo as well as fluorouracil"}, {"measurement": "fluorescence quenching upon addition of Ct-DNA", "setting": "calf thymus DNA (Ct-DNA) [3]", "result": "Modest fluorescence quenching"}, {"measurement": "bathochromic shift upon addition of Ct-DNA", "setting": "calf thymus DNA (Ct-DNA) [3]; fluoroquinolone 25 μM, Ct-DNA 0 or 400 μM", "result": "no bathochromic shift was observed"}]}, {"smiles": "COc1c(N2CC[C@@H](CN)C2)c(F)cc2c(=O)c(C(=O)O)cn(Cc3ccc4ccccc4c3)c12", "note": "[Compound 227]", "values": [{"measurement": "inhibition of proliferation of colon cancer in vivo", "setting": "[2]", "result": "exhibited activity but was not as effective as 217"}]}, {"smiles": "CCn1cc(C(=O)O)c(=O)c2cc(F)c(N3CCNCC3)cc21", "note": "[Norfloxacin]", "values": [{"measurement": "bathochromic shift upon addition of Ct-DNA", "setting": "calf thymus DNA (Ct-DNA) [4]", "result": "an observed bathochromic shift"}, {"measurement": "fluorescence quenching upon addition of Ct-DNA", "setting": "calf thymus DNA (Ct-DNA) [4]", "result": "significant quenching"}]}]}
